Measured values published in ChEMBL document CHEMBL4359831, “Chemoproteomics of an Indole-Based Quinone Epoxide Identifies Druggable Vulnerabilities in Vancomycin-Resistant Staphylococcus aureus” (J Med Chem, 2019).
In brackets after ≈: the same amount, converted by molar mass. Activity calls are given as the source filed them. The calls are words filed in the database; no cut-off is given here.

Legend:
Staphylococcus aureus [1] = assay: Antibacterial activity against Staphylococcus aureus ATCC 29213 after 16 to 18 hrs by CLSI M07-A10 protocol based dilution method; format: functional
In short: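 MIC against ATCC 29213 determined by a previously described protocol; values in μg/mL.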

[2] = L-cysteine reactivity in pH 7.4 phosphate buffer assessed as compound remaining at 100 uM incubated for 1 hr by HPLC analysis
Staphylococcus aureus [3] = assay: Bactericidal activity against Staphylococcus aureus ATCC 29213 at 1 to 10 times MIC preincubated up to 24 hrs under shaking condition followed by bacterial plating on Tryptic Soy agar and measured after 18 to 20 hrs by time kill assay; format: functional, organism-based
[4] = Selectivity index, ratio of CC50 for African green monkey Vero cells to MIC90 for Staphylococcus aureus ATCC 29213; format: toxicity; settings: read-out: Selectivity Index
[5] = L-cysteine reactivity in pH 7.4 phosphate buffer at 100 uM preincubated for 1 hr followed by mono-bromobimane addition and measured after 30 mins by fluorescence based competition assay
Staphylococcus aureus [6] = assay: Binding affinity to soluble protein in Staphylococcus aureus ATCC 29213 cell lysates after 1 hr by Rhodamine azide fluorescence dependent gel-based ABPP assay; format: functional; settings: Lysate
In short: (§1)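 S. aureus soluble or fractionated membrane lysates were incubated 1 h with alkyne probe (0.01–100 μM), then Cu-catalysed click with rhodamine-azide. Proteomes were resolved by SDS-PAGE and visualised by in-gel fluorescence (gel-based ABPP).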

Staphylococcus aureus [7] = assay: Binding affinity to membrane protein in Staphylococcus aureus ATCC 29213 cell lysates after 1 hr by Rhodamine azide fluorescence dependent gel-based ABPP assay; format: functional; settings: Lysate; in short: as §1
Staphylococcus aureus [8] = assay: Binding affinity to soluble protein in Staphylococcus aureus ATCC 29213 cells after 1 hr by Rhodamine azide fluorescence dependent gel-based ABPP assay; format: functional, organism-based
In short: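 Live S. aureus cultures were treated with probe (10 μM, 1 h), then lysed and fractionated into soluble and membrane proteomes. Labelling was assessed by rhodamine-azide click and SDS-PAGE fluorescence.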

Staphylococcus aureus [9] = assay: Antibacterial activity against vancomycin-resistant Staphylococcus aureus SA-HIP-14300 after 16 to 18 hrs by CLSI M07-A10 protocol based dilution method; format: functional
Staphylococcus aureus [10] = assay: Antibacterial activity against vancomycin-resistant Staphylococcus aureus SA-HIP-11983 after 16 to 18 hrs by CLSI M07-A10 protocol based dilution method; format: functional
Staphylococcus aureus [11] = assay: Antibacterial activity against vancomycin-resistant Staphylococcus aureus AIS100050 after 16 to 18 hrs by CLSI M07-A10 protocol based dilution method; format: functional
Staphylococcus aureus [12] = assay: Antibacterial activity against vancomycin-resistant Staphylococcus aureus SA-HIP-15178 after 16 to 18 hrs by CLSI M07-A10 protocol based dilution method; format: functional
Staphylococcus aureus [13] = assay: Antibacterial activity against vancomycin-resistant Staphylococcus aureus SA-71080 after 16 to 18 hrs by CLSI M07-A10 protocol based dilution method; format: functional
Staphylococcus aureus [14] = assay: Antibacterial activity against vancomycin-resistant Staphylococcus aureus HIP11714 after 16 to 18 hrs by CLSI M07-A10 protocol based dilution method; format: functional
Staphylococcus aureus [15] = assay: Antibacterial activity against vancomycin-resistant Staphylococcus aureus HIP14300 after 16 to 18 hrs by CLSI M07-A10 protocol based dilution method; format: functional
Staphylococcus aureus [16] = assay: Antibacterial activity against vancomycin-resistant Staphylococcus aureus 1002434 after 16 to 18 hrs by CLSI M07-A10 protocol based dilution method; format: functional
Staphylococcus aureus [17] = assay: Bactericidal activity against vancomycin-resistant Staphylococcus aureus HIP11714 at 10 times MIC measured up to 24 hrs by time kill assay; format: functional, organism-based
Staphylococcus aureus [18] = assay: Cysteine reactivity in iodoacetamide treated Staphylococcus aureus ATCC 29213 cell lysates at 10 uM incubated for 1 hr by Rhodamine azide fluorescence dependent gel-based competitive ABPP assay; format: subcellular; settings: Cell lysate
In short: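 Fractionated S. aureus soluble and membrane lysates were pretreated with excess iodoacetamide (10 mM), then chased with probe (10 μM). Read-out was rhodamine-azide click and SDS-PAGE in-gel fluorescence.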

Escherichia coli [19] = assay: Binding affinity to soluble protein in Escherichia coli ATCC 25922 cell lysates after 1 hr by Rhodamine azide fluorescence dependent gel-based ABPP assay; format: functional; settings: Lysate
Escherichia coli [20] = assay: Binding affinity to membrane protein in Escherichia coli ATCC 25922 cell lysates after 1 hr by Rhodamine azide fluorescence dependent gel-based ABPP assay; format: functional; settings: Lysate
Staphylococcus aureus [21] = assay: Binding affinity to Staphylococcus aureus ATCC 29213 C-terminal His6-tagged MarR_12840 (Cys61 residue) expressed in Escherichia coli BL21(DE3) cells up to 100 uM incubated for 1 hr by Rhodamine azide fluorescence dependent gel-based ABPP assay
In short: (§2)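 Recombinant His-tagged MarR proteins were purified from E. coli by Ni-NTA, as wild type and as Cys→Ala variants (C61A MarR_12840; C12A MarR_05815). Proteins were labelled with probe at 0–100 μM for 1 h, then click with rhodamine-azide and SDS-PAGE fluorescence read-out.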

Staphylococcus aureus [22] = assay: Binding affinity to Staphylococcus aureus ATCC 29213 C-terminal His6-tagged MarR_05815 (Cys12 residue) expressed in Escherichia coli BL21(DE3) cells up to 100 uM incubated for 1 hr by Rhodamine azide fluorescence dependent gel-based ABPP assay; in short: as §2
Staphylococcus aureus [23] = assay: Binding affinity to Staphylococcus aureus ATCC 29213 C-terminal His6-tagged MarR_12840 C61A mutant expressed in Escherichia coli BL21(DE3) cells up to 100 uM incubated for 1 hr by Rhodamine azide fluorescence dependent gel-based ABPP assay
In short: (§3)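 Recombinant His-tagged protein purified from E. coli by Ni-NTA affinity chromatography; wild-type and Cys-to-Ala variant treated with increasing alkyne quinone-epoxide probe (0–100 μM) for 1 h. Then Cu-catalysed click reaction with rhodamine-azide, SDS-PAGE resolution, and in-gel fluorescence visualisation of probe labelling.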

Staphylococcus aureus [24] = assay: Binding affinity to Staphylococcus aureus ATCC 29213 C-terminal His6-tagged MarR_05815 C12A mutant expressed in Escherichia coli BL21(DE3) cells up to 100 uM incubated for 1 hr by Rhodamine azide fluorescence dependent gel-based ABPP assay; in short: as §3
Escherichia coli [25] = assay: Binding affinity to soluble protein in Escherichia coli ATCC 25922 cells after 1 hr by Rhodamine azide fluorescence dependent gel-based ABPP assay; format: functional, organism-based
Escherichia coli [26] = assay: Binding affinity to membrane protein in Escherichia coli ATCC 25922 cells after 1 hr by Rhodamine azide fluorescence dependent gel-based ABPP assay; format: functional, organism-based
[27] = L-cysteine reactivity in pH 7.4 phosphate buffer assessed as pseudo first order rate constant at 100 uM measured at 10 mins time interval up to 60 mins by HPLC analysis

Cc1cc2c3ccccc3n(C(C)C)c2c2c1C(=O)C1OC1C2=O (centres undefined)
MIC (Staphylococcus aureus [1]): 4 µg/mL (≈ 12.5 µM) | Activity [2]: 84%

CC(C)n1c2ccccc2c2ccc3c(c21)C(=O)C1(c2ccccc2)OC1C3=O (centres undefined)
MIC (Staphylococcus aureus [1]): 0.0625 µg/mL (≈ 0.164 µM) | Activity (Staphylococcus aureus [3]): Active | selectivity ratio [4]: > 200

COc1ccc(C23OC2C(=O)c2c(ccc4c5ccccc5n(C(C)C)c24)C3=O)cc1 (centres undefined)
MIC (Staphylococcus aureus [1]): > 64 µg/mL

CC(C)n1c2ccccc2c2ccc3c(c21)C(=O)C1OC1(c1ccc(Br)cc1)C3=O (centres undefined)
MIC (Staphylococcus aureus [1]): > 64 µg/mL

CCc1cc2c3ccccc3n(C(C)C)c2c2c1C(=O)C1OC1C2=O (centres undefined)
MIC (Staphylococcus aureus [1]): 64 µg/mL (≈ 192 µM) | Activity [2]: 88%

O=C1c2ccc3c4ccccc4n(-c4ccccc4)c3c2C(=O)C2OC12 (centres undefined)
MIC (Staphylococcus aureus [1]): 2 µg/mL (≈ 5.89 µM) | Activity [2]: 57%

Cc1cc2c([nH]c3ccccc32)c2c1C(=O)C1OC1C2=O (centres undefined)
MIC (Staphylococcus aureus [1]): > 16 µg/mL | Activity [2]: 86%

CCn1c2ccccc2c2cc(C)c3c(c21)C(=O)C1OC1C3=O (centres undefined)
MIC (Staphylococcus aureus [1]): 2 µg/mL (≈ 6.55 µM) | Activity [2]: 93%

CC(C)n1c2ccccc2c2ccc3c(c21)C(=O)C1(c2ccc(Br)cc2)OC1C3=O (centres undefined)
MIC (Staphylococcus aureus [1]): 1 µg/mL (≈ 2.17 µM)

C#CCCCn1c2ccccc2c2ccc3c(c21)C(=O)C1OC1(c1ccccc1)C3=O (centres undefined)
MIC (Staphylococcus aureus [1]): > 64 µg/mL | Activity [5]: Active | Activity (Staphylococcus aureus [6]): inactive | Activity (Staphylococcus aureus [7]): Active | Activity (Staphylococcus aureus [8]): Active

CN[C@H](CC(C)C)C(=O)N[C@H]1C(=O)N[C@@H](CC(N)=O)C(=O)N[C@H]2C(=O)N[C@H]3C(=O)N[C@H](C(=O)N[C@H](C(=O)O)c4cc(O)cc(O)c4-c4cc3ccc4O)[C@H](O)c3ccc(c(Cl)c3)Oc3cc2cc(c3O[C@@H]2O[C@H](CO)[C@@H](O)[C@H](O)[C@H]2O[C@H]2C[C@](C)(N)[C@H](O)[C@H](C)O2)Oc2ccc(cc2Cl)[C@H]1O [VANCOMYCIN]
MIC (Staphylococcus aureus [9]): > 64 µg/mL | MIC (Staphylococcus aureus [10]): 32 to 64 µg/mL (≈ 22.1 to 44.2 µM) | MIC (Staphylococcus aureus [11]): 32 to 64 µg/mL (≈ 22.1 to 44.2 µM) | MIC (Staphylococcus aureus [12]): 32 to 64 µg/mL (≈ 22.1 to 44.2 µM) | MIC (Staphylococcus aureus [13]): 32 to 64 µg/mL (≈ 22.1 to 44.2 µM) | MIC (Staphylococcus aureus [14]): > 64 µg/mL | MIC (Staphylococcus aureus [15]): > 64 µg/mL | MIC (Staphylococcus aureus [16]): > 64 µg/mL

CCCCCCCCCC(=O)N[C@@H](Cc1c[nH]c2ccccc12)C(=O)N[C@@H](CC(N)=O)C(=O)N[C@@H](CC(=O)O)C(=O)N[C@@H]1C(=O)NCC(=O)N[C@@H](CCCN)C(=O)N[C@H](CC(=O)O)C(=O)N[C@H](C)C(=O)N[C@@H](CC(=O)O)C(=O)NCC(=O)N[C@H](CO)C(=O)N[C@@H]([C@@H](C)CC(=O)O)C(=O)N[C@@H](CC(=O)c2ccccc2N)C(=O)O[C@@H]1C
Activity (Staphylococcus aureus [17]): Active

O=C1c2ccc3c([nH]c4ccccc43)c2C(=O)C2OC12 (centres undefined)
MIC (Staphylococcus aureus [1]): 4 µg/mL (≈ 15.2 µM) | Activity [2]: 33%

COc1ccc(C23OC2C(=O)c2ccc4c5ccccc5n(C(C)C)c4c2C3=O)cc1 (centres undefined)
MIC (Staphylococcus aureus [1]): 0.5 µg/mL (≈ 1.22 µM)

C#CCCCn1c2ccccc2c2ccc3c(c21)C(=O)C1OC1C3=O (centres undefined)
MIC (Staphylococcus aureus [1]): 1 µg/mL (≈ 3.04 µM) | Activity [5]: Active | Activity (Staphylococcus aureus [6]): Dose-dependent effect | Activity (Staphylococcus aureus [7]): Active | Activity (Staphylococcus aureus [18]): inactive | Activity (Staphylococcus aureus [8]): Active | Activity (Escherichia coli [19]): Active | Activity (Escherichia coli [20]): Active | Activity (Staphylococcus aureus [21]): Dose-dependent effect | Activity (Staphylococcus aureus [22]): Dose-dependent effect | Activity (Staphylococcus aureus [23]): inactive | Activity (Staphylococcus aureus [24]): inactive | Activity (Escherichia coli [25]): inactive | Activity (Escherichia coli [26]): inactive

CC(C)n1c2ccccc2c2ccc3c(c21)C(=O)C1OC1(c1ccccc1)C3=O (centres undefined)
MIC (Staphylococcus aureus [1]): > 64 µg/mL | K [27]: 0.78 ×10⁻² /min | Activity [5]: Active

CCn1c2ccccc2c2ccc3c(c21)C(=O)C1OC1C3=O (centres undefined)
MIC (Staphylococcus aureus [1]): 2 µg/mL (≈ 6.87 µM) | Activity [2]: 33%

Cn1c2ccccc2c2ccc3c(c21)C(=O)C1OC1C3=O (centres undefined)
MIC (Staphylococcus aureus [1]): 4 µg/mL (≈ 14.4 µM) | Activity [2]: 27%
